From ChEMBL document CHEMBL1133108, “Neurosteroid analogues. 8. Structure-activity studies of N-acylated 17a-aza-D-homosteroid analogues of the anesthetic steroids (3alpha, 5alpha)- and (3alpha,5beta)-3-hydroxypregnan-20-one” (J Med Chem, 2000)

How the values were obtained:
[1] = biological target: T1, GABA-A receptor; alpha-1/beta-2/gamma-2 (Rattus norvegicus) (UniProt P18508+P62813+P63138); experiment: Electrophysiological effect on rat alpha-1-beta-2-gamma-2 GABA-A receptor subunits expressed in xenopus laevis oocytes at 10 uM in the absence of GABA; format: functional, cell-based; settings: Oocyte
In short: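 Rat α1β2γ2 GABAA receptors are expressed in Xenopus oocytes. Steroid at 10 μM is applied alone, without GABA, and the directly gated current is measured. The value is the ratio of steroid-only current to the 2 μM GABA control current. N = 3–6 (12 for one reference steroid), mean ± SEM.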

[2] = biological target: GABA-A receptor; anion channel; experiment: Displacement of […]-tert-butylbicyclophosphorothionate (TBPS) from Gamma-aminobutyric acid A (GABA-A) receptor of rat brain membranes; format: cell membranes, Membrane
In short: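 Noncompetitive displacement of [35S]TBPS from the picrotoxin site in rat brain membranes. Full concentration-response curves were fitted for IC50. Data come from duplicate experiments, each run in triplicate, with mean ± SEM reported. Hill coefficients are given.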

[3] = biological target: T1, GABA-A receptor; alpha-1/beta-2/gamma-2 (Rattus norvegicus); experiment: Electrophysiological effect on rat alpha-1-beta-2-gamma-2 GABA-A receptor subunits expressed in xenopus laevis oocytes at 0.1 uM; format: functional, cell-based; settings: Oocyte
In short: (§1)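 Oocytes express rat α1β2γ2 GABAA receptors. The control response uses 2 μM GABA. Steroid is co-applied at 0.1, 1 or 10 μM. The value is the ratio of current with steroid to current without it. N = 3–6 (12 for one reference steroid), mean ± SEM. These are not full concentration-response curves.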

[4] = biological target: T1, GABA-A receptor; alpha-1/beta-2/gamma-2 (Rattus norvegicus); experiment: Electrophysiological effect on rat alpha-1-beta-2-gamma-2 GABA-A receptor subunits expressed in xenopus laevis oocytes at 10 uM; format: functional, cell-based; settings: Oocyte; in short: as §1
[5] = biological target: T1, GABA-A receptor; alpha-1/beta-2/gamma-2 (Rattus norvegicus); experiment: Electrophysiological effect on rat alpha-1-beta-2-gamma-2 GABA-A receptor subunits expressed in xenopus laevis oocytes at 1 uM; format: functional, cell-based; settings: Oocyte; in short: as §1

Row | Structure (SMILES) | Activity [1] | IC50 [2] [µM] | Activity [3] | Activity [4] | Activity [5]
1 | C[C@@]1(O)CC[C@]2(C)C3CC[C@@]4(C)C(CCCN4C(=O)CO)C3CC[C@H]2C1 (some centres undefined) | 0.2 | 0.55 | 1 | 6.5 | 1.22
2 | CC(=O)N1CCCC2C3CC[C@H]4C[C@H](O)CC[C@]4(C)C3CC[C@@]21C (some centres undefined) | 0.05 | 0.2 | 1.21 | 3.74 | 1.66
3 | CC(=O)[C@H]1CC[C@H]2[C@@H]3CC[C@@H]4C[C@H](O)CC[C@]4(C)[C@H]3CC[C@]12C [ELTANOLONE] | 0.01 | 0.071 | 0.97 | 4.3 | 1.92
4 | CC(=O)N1CCCC2C3CC[C@H]4C[C@](C)(O)CC[C@]4(C)C3CC[C@@]21C (some centres undefined) | 0.05 | 2.61 | 0.96 | 1.99 | 1.04
5 | CC(=O)N1CCCC2C3CC[C@@H]4C[C@H](O)CC[C@]4(C)C3CC[C@@]21C (some centres undefined) | 0.01 |  | 1.37 | 1.18 | 1.04
6 | C[C@]12CC[C@@H](O)C[C@H]1CC[C@@H]1[C@@H]2CC[C@]2(C)[C@@H](C(=O)CO)CC[C@@H]12 | 0.19 | 0.12 | 1.21 | 5.43 | 2.37
7 | C[C@]12CCC3C(CC[C@@H]4C[C@H](O)CC[C@]34C)C1CCCN2C(=O)CO (some centres undefined) | 0.1 | 0.93 | 1.36 | 3.87 | 1.57
8 | C[C@]12CCC3C(CC[C@H]4C[C@H](O)CC[C@]34C)C1CCCN2C(=O)CO (some centres undefined) | 0.49 | 0.045 | 1.17 | 8.09 | 1.73
9 | CC(=O)[C@H]1CC[C@H]2[C@@H]3CC[C@H]4C[C@H](O)CC[C@]4(C)[C@H]3CC[C@]12C [BREXANOLONE] | 0.37 | 0.074 | 1.26 | 9.65 | 3.89
10 | C[C@]12CC[C@@H](O)C[C@@H]1CC[C@@H]1[C@@H]2CC[C@]2(C)[C@@H](C(=O)CO)CC[C@@H]12 | 1.67 | 0.039 | 1.3 | 11.8 | 4.55
11 | C[C@]12CCC3C(CC[C@H]4C[C@H](O)CC[C@]34C)C1CCCN2C(=O)C(F)(F)F (some centres undefined) | 0.5 | 0.43 | 1.11 | 10.1 | 1.91
12 | C[C@]12CCC3C(CC[C@@H]4C[C@H](O)CC[C@]34C)C1CCCN2C(=O)C(F)(F)F (some centres undefined) | 0.02 | 6.22 | 0.98 | 1.12 | 0.96
